Laboratory results published in ChEMBL document CHEMBL1154286, “The discovery and optimisation of pyrido[2,3-d]pyrimidine-2,4-diamines as potent and selective inhibitors of mTOR kinase” (Bioorg Med Chem Lett, 2009).

How the values were obtained:
[1] = Inhibition of mTOR in human HeLa cells using 4E-BP1 substrate by ELISA; format: cell-based
How it was run: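 Full-length mTOR immunoprecipitated from HeLa cytoplasmic extract; recombinant 4E-BP1 protein as substrate; ATP at 50 µM; phosphorylated product detected by ELISA. Values are the mean of at least 3 determinations, with variability around the mean <50%.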

[2] = molecular target: Serine/threonine-protein kinase mTOR (Homo sapiens) (UniProt P42345); experiment: Inhibition of mTOR in human HeLa cells using 4E-BP1 substrate at 10 uM by ELISA; format: cell-based
T47D = experiment: Antiproliferative activity against human T47D cells after 120 hrs by SRB assay; format: functional
[3] = molecular target: Serine/threonine-protein kinase ATR (Homo sapiens, UniProt Q13535); experiment: Inhibition of ATR
[4] = molecular target: DNA-dependent protein kinase catalytic subunit (Homo sapiens, UniProt P78527); experiment: Inhibition of DNA-PK
Sequence of DNA-dependent protein kinase catalytic subunit (P78527 whole entry): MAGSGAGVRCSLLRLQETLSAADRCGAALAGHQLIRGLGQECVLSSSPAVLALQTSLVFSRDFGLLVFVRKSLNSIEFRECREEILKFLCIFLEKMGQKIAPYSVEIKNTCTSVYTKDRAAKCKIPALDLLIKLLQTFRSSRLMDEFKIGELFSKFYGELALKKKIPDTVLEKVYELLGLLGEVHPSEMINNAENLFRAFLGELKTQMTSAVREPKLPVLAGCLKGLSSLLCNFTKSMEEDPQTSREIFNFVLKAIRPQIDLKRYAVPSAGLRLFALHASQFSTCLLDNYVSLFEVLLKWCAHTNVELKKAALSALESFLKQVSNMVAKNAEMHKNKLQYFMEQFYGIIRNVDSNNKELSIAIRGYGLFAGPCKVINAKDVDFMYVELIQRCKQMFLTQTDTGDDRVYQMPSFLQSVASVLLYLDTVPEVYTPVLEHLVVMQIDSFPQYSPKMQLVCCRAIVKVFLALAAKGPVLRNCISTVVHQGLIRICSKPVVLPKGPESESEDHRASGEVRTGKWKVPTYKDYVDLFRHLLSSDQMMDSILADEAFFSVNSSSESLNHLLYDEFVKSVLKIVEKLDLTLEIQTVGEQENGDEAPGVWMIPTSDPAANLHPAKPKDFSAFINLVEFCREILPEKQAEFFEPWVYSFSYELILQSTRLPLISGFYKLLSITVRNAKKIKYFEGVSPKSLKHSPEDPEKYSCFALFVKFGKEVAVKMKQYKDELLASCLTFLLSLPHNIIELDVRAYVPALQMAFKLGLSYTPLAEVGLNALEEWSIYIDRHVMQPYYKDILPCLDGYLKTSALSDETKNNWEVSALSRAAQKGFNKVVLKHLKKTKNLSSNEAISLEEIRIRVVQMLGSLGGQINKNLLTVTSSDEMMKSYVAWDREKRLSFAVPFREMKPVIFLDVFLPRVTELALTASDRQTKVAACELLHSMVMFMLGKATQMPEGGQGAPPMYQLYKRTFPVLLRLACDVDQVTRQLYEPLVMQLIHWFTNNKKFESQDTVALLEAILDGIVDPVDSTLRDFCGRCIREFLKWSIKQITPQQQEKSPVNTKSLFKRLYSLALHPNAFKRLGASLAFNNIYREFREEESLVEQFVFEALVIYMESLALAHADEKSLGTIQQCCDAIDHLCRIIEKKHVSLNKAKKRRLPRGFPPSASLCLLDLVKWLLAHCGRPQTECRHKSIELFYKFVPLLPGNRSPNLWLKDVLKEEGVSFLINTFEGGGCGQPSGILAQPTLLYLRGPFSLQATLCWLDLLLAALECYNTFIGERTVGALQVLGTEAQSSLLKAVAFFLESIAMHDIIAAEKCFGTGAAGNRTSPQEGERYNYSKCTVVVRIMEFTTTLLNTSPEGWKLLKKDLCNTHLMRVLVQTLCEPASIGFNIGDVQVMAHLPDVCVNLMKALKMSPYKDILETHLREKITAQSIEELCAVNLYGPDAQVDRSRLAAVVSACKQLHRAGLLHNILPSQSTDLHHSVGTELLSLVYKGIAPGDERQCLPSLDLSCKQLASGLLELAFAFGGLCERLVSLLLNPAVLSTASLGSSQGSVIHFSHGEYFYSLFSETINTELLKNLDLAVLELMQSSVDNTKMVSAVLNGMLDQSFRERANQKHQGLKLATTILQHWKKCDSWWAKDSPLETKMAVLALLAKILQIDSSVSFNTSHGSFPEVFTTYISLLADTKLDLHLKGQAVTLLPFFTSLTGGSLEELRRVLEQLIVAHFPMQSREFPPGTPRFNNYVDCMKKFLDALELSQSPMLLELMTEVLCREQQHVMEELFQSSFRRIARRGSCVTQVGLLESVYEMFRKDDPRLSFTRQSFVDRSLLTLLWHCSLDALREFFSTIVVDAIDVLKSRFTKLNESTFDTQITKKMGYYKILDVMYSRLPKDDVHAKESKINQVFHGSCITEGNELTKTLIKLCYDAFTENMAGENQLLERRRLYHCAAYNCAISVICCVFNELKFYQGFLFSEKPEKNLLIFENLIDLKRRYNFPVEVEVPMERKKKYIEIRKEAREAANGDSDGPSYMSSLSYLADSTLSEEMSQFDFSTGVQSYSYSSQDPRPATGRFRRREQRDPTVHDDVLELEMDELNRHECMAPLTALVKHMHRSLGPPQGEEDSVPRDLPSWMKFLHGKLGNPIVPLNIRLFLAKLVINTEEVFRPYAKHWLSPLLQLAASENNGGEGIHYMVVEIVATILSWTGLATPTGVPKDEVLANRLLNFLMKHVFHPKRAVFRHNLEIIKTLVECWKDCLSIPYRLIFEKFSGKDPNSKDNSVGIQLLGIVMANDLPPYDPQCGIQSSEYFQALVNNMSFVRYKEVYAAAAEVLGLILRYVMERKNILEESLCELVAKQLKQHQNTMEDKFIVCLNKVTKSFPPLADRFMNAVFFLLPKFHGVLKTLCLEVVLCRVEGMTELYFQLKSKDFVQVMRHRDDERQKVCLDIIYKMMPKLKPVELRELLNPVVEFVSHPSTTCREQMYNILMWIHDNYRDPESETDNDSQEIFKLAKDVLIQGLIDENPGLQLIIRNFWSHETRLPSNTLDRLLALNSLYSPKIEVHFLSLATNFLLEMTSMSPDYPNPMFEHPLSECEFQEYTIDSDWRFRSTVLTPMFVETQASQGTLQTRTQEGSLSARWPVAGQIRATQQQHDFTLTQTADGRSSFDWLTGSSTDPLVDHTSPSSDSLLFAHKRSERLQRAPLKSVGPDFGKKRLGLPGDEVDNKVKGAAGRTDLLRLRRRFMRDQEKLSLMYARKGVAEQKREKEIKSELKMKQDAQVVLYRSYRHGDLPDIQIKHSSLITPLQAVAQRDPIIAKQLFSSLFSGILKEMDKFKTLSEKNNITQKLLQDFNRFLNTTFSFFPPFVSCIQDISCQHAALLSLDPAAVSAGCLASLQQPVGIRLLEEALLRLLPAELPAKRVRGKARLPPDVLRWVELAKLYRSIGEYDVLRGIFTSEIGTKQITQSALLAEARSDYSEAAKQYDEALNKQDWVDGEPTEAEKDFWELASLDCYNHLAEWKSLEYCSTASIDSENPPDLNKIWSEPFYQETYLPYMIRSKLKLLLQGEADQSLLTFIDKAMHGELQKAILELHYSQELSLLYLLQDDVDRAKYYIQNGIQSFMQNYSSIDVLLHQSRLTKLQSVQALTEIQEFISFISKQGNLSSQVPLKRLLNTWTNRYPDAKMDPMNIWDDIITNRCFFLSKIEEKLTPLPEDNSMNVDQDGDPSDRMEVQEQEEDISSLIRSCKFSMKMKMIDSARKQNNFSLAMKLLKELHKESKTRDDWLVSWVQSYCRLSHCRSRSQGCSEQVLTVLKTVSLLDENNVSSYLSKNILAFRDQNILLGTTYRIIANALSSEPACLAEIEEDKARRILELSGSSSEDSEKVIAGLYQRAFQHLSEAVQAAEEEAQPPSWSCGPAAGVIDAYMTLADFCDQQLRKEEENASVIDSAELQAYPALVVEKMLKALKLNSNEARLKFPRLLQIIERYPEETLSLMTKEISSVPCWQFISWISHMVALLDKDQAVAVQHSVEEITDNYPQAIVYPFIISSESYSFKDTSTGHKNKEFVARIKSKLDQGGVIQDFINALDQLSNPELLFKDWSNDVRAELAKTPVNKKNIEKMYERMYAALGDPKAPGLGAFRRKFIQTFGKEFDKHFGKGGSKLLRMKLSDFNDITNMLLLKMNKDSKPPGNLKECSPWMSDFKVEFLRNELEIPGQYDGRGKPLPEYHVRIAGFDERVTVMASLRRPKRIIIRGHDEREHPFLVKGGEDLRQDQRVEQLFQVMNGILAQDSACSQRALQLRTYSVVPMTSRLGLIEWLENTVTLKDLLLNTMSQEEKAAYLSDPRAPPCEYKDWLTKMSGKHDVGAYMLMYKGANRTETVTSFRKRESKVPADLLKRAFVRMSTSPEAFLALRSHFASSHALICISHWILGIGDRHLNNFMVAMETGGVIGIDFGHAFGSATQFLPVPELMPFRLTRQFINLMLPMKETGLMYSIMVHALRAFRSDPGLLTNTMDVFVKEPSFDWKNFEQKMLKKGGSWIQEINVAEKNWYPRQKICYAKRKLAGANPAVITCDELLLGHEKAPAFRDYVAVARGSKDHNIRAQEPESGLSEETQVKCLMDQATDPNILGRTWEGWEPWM

| Structure (SMILES) | IC50 [1] | also measured |
| --- | --- | --- |
| C[C@@H]1CN(c2nc(N3CCOCC3)c3ccc(-c4ccc(O)cc4)nc3n2)C[C@H](C)O1 | 39 nM |  |
| C[C@@H]1CN(c2nc(N3CCOCC3)c3cccnc3n2)C[C@H](C)O1 | 1300 nM |  |
| CC1CCCCN1c1nc(N2CCOCC2)c2ccncc2n1 (stereo not drawn) |  | inhibition [2]: < 30% |
| C[C@@H]1CN(c2nc(N3CCOCC3)c3ccc(-c4ccoc4)nc3n2)C[C@H](C)O1 | 120 nM |  |
| C[C@@H]1CCCCN1c1nc(N2CCOCC2)c2cccnc2n1 | 1200 nM |  |
| COc1ccc(-c2ccc3c(N4CCOCC4)nc(N4C[C@@H](C)O[C@@H](C)C4)nc3n2)cc1 | 45 nM |  |
| C[C@H]1CCCCN1c1nc(N2CCOCC2)c2cccnc2n1 | 690 nM |  |
| C[C@@H]1CN(c2nc(N3CCOCC3)c3ccc(-c4cccc(O)c4)nc3n2)C[C@H](C)O1 | 53 nM |  |
| C[C@@H]1CN(c2nc(N3CCOCC3)c3ccc(-c4ccc(O)c(CO)c4)nc3n2)C[C@H](C)O1 | 37 nM |  |
| CC1CCCCN1c1nc(N2CCOCC2)c2ccccc2n1 (stereo not drawn) |  | inhibition [2]: < 30% |
| C[C@H]1COCCN1c1nc(N2CCOCC2)c2cccnc2n1 | 1800 nM |  |
| C[C@H]1CCCCN1c1nc(N2CCCOCC2)c2cccnc2n1 | 4800 nM |  |
| C[C@@H]1CN(c2nc(N3CCOCC3)c3ccc(-c4ccccc4)nc3n2)C[C@H](C)O1 | 62 nM |  |
| C[C@@H]1CN(c2nc(N3CCOCC3)c3ccc(-c4ccncc4)nc3n2)C[C@H](C)O1 | 220 nM |  |
| CC1CCCCN1c1nc(N2CCOCC2)c2ncccc2n1 (stereo not drawn) |  | inhibition [2]: < 30% |
| C[C@H]1CCCCN1c1nc(N2CCCCC2)c2cccnc2n1 |  | inhibition [2]: < 30% |
| c1cnc2nc(N3CCOCC3)nc(N3CCOCC3)c2c1 |  | inhibition [2]: < 30% |
| CC1CCCN(c2nc(N3CCOCC3)c3cccnc3n2)C1 (stereo not drawn) | 3000 nM |  |
| C[C@@H]1CN(c2nc(N3CCOCC3)c3ccc(Nc4ccccc4)nc3n2)C[C@H](C)O1 | 120 nM |  |
| COc1cccc(-c2ccc3c(N4CCOCC4)nc(N4C[C@@H](C)O[C@@H](C)C4)nc3n2)c1 | 490 nM |  |
| C[C@@H]1CN(c2nc(N3CCOCC3)c3ccc(Nc4ccncc4)nc3n2)C[C@H](C)O1 | 87 nM |  |
| CC1CCCCN1c1nc(N2CCOCC2)c2cccnc2n1 (racemic) | 1000 nM |  |
| C[C@@H]1CN(c2nc(N3CCOCC3)c3ccc(-c4cccc(CO)c4)nc3n2)C[C@H](C)O1 | 93 nM |  |
| COc1ccc(-c2ccc3c(N4CCOCC4)nc(N4C[C@@H](C)O[C@@H](C)C4)nc3n2)cc1CO [Ku-0063794] | 16 nM | GI50 (T47D): 350 nM; IC50 [3]: > 10 µM; IC50 [4]: > 10 µM |
| C[C@@H]1CN(c2nc(N3CCOCC3)c3ccc(-c4ccsc4)nc3n2)C[C@H](C)O1 | 33 nM |  |
